Measurements as given in ChEMBL document CHEMBL5126600, “Discovery of the First-in-Class G9a/GLP Covalent Inhibitors” (J Med Chem, 2022).
The source made the active and inactive calls. The rule behind the calls is not given here.

How the values were obtained:
MDA-MB-231 = assay: Cytotoxicity against human MDA-MB-231 cells after 3 days by CCK-8 assay; format: functional, cell-based; conditions: time 3.0 day
Procedure, shortened: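 MDA-MB-231 cells seeded at 1 × 10^4 per well in 96-well plates, exposed to compounds over a range of concentrations for 3 days.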

[1] = target: Protein arginine N-methyltransferase 8 (Homo sapiens) (UniProt Q9NR22); assay: Inhibition of N/C-terminal His-tagged PRMT8 (61 to 394 residues) (unknown origin) expressed in Escherichia coli at 1 uM using 3H-SAM as a substrate relative to control
Procedure, shortened: (§1)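 Contracted 3H-SAM methyl-transfer scintillation proximity assay against a panel of methyltransferases; compound tested at 1 μM in duplicate; inhibition expressed as percent of control enzyme activity.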

[2] = target: PRMT5/MEP50 complex (Homo sapiens) (UniProt O14744+Q9BQA1); assay: Inhibition of recombinant human N-terminal Flag-tagged PRMT5 (2 to 637 residues)/N-terminal His-tagged MEP50 (2 to 342 residues) expressed in baculovirus expression system at 1 uM using 3H-SAM as a substrate relative to control; procedure, shortened: as §1
[3] = target: T1, Histone-lysine N-methyltransferase EHMT2 (Homo sapiens, UniProt Q96KQ7); assay: Inhibition of human G9a (913 to 1193 residues) using H3 peptide as substrate measured upto 45 mins in presence of SAM cofactor
T1 sequence (Q96KQ7 whole entry): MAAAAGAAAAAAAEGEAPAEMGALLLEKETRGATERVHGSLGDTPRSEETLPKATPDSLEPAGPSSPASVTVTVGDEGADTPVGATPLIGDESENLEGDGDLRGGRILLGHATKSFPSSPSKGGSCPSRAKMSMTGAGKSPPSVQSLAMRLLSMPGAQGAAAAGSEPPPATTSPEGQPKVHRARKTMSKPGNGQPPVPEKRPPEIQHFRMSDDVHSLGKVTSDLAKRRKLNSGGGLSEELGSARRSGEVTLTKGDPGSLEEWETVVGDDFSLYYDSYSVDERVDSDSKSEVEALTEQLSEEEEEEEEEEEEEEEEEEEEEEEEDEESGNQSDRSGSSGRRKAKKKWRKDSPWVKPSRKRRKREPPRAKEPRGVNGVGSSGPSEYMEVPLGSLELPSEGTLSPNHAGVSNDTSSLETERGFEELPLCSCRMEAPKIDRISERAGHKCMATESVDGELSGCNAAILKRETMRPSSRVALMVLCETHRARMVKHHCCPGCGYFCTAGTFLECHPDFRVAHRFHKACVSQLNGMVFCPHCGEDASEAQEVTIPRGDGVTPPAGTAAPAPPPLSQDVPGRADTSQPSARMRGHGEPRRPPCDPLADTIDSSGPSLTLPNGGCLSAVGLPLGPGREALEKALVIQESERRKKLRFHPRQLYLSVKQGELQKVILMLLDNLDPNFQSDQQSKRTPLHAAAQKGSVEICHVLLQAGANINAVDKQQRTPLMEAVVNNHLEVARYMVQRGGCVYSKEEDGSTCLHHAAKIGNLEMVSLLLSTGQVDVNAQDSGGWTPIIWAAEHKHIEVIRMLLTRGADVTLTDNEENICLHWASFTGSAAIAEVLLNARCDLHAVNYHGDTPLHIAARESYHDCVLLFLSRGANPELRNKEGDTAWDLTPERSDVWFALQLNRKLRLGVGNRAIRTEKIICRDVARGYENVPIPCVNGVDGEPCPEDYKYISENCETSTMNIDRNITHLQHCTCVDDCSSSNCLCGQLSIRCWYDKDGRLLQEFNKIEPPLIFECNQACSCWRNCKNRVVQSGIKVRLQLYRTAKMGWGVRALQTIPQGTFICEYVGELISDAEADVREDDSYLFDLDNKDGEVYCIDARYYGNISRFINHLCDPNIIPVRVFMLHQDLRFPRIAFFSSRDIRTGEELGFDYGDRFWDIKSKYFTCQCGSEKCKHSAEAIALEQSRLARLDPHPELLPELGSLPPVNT

[4] = target: Histone-lysine N-methyltransferase, H3 lysine-79 specific (Homo sapiens) (UniProt Q8TEK3); assay: Inhibition of N-terminal GST-tagged human DOT1L (1 to 416 residues) expressed in Escherichia coli at 1 uM using 3H-SAM as a substrate relative to control; procedure, shortened: as §1
[5] = target: Histone-lysine N-methyltransferase SETD2 (Homo sapiens) (UniProt Q9BYW2); assay: Inhibition of SETD2 (unknown origin) at 1 uM using 3H-SAM as a substrate relative to control; procedure, shortened: as §1
[6] = target: T2, Histone-lysine N-methyltransferase EHMT2 (Homo sapiens) (UniProt Q96KQ7); assay: Inhibition of human G9a (913 to 1193 residues) assessed as covalent modification by measuring G9a adduct formation by mass spectrometry; conditions: time <= 120.0 min, TDE = time-dependent effect
T2 sequence (whole entry): T1 sequence (Q96KQ7 whole entry)
Procedure, shortened: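 Purified G9a or GLP catalytic domain (5 μM) in 50 mM Tris-HCl pH 7.5, 150 mM NaCl incubated with 50 μM compound or DMSO at room temperature (1 h, or 30 and 60 min in time course); intact mass by ESI LC/MS-TOF; adduct % = adduct/(protein + adduct) × 100.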

[7] = target: T1, Histone-lysine N-methyltransferase EHMT2; assay: Binding affinity to human G9a (913 to 1193 residues) assessed as dissociation constant by isothermal titration calorimetry method
Procedure, shortened: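 Initial 0.4 μL injection, then 13 injections of 500 μM compound from the syringe, stirred at 750 rpm. Experiment time about 50 min. Data fitted to a single binding site model. Mean ± SD of two independent measurements.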

Sequence of Protein arginine N-methyltransferase 8 (Homo sapiens) (Q9NR22 2-394 limits assumed): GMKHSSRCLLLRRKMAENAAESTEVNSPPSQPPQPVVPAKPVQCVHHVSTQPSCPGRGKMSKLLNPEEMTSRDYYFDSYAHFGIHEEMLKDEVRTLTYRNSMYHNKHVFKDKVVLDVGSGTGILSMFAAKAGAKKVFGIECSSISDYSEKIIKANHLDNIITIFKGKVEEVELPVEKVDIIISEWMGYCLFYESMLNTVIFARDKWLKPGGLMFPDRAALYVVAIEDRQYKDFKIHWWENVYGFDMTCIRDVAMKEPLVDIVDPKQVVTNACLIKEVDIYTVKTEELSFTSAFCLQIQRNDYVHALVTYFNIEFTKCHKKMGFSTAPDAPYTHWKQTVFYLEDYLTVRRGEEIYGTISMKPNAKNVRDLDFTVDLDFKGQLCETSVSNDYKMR
Sequence of Histone-lysine N-methyltransferase, H3 lysine-79 specific (Homo sapiens) (Q8TEK3 whole entry, looked up, the tested form may be a part): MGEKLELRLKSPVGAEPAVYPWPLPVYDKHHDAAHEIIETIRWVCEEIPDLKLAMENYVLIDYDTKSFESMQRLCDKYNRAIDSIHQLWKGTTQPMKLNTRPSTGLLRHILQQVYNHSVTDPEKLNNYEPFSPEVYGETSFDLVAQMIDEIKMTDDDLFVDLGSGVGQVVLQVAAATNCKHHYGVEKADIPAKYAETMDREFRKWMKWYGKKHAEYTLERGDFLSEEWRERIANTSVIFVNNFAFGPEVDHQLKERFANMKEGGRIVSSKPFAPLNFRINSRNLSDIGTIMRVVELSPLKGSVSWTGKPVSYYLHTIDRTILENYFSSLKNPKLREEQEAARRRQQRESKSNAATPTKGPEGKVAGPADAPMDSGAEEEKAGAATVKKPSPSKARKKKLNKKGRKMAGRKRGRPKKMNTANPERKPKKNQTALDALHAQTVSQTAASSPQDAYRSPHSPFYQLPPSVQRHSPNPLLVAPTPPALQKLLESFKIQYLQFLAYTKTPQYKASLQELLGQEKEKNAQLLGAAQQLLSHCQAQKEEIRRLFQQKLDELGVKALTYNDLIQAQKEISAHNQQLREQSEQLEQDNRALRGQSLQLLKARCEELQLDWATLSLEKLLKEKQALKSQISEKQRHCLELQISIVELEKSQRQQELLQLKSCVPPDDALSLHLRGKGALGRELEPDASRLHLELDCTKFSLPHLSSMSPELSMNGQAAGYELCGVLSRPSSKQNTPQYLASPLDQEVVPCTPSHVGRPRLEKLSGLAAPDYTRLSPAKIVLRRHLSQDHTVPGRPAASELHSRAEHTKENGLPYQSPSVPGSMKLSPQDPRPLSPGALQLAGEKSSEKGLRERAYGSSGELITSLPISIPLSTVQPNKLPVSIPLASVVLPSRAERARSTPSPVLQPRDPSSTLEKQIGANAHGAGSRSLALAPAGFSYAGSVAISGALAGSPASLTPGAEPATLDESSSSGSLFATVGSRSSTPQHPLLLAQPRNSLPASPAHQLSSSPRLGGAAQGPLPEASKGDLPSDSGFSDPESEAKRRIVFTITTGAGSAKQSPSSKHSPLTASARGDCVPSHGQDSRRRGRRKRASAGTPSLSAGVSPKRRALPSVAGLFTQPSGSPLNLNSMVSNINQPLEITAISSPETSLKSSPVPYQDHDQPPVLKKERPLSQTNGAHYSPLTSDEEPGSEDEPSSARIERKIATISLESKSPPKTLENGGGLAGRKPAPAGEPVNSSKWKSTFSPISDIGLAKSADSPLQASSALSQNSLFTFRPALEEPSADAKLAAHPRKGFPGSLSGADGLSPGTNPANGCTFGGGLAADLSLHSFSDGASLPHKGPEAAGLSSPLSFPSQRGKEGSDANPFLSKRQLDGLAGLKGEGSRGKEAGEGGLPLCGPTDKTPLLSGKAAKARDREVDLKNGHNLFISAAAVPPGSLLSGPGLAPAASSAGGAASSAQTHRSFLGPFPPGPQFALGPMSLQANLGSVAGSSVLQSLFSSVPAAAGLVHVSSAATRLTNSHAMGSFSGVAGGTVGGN
Sequence of Histone-lysine N-methyltransferase SETD2 (Homo sapiens) (Q9BYW2 whole entry, the tested form may be a part): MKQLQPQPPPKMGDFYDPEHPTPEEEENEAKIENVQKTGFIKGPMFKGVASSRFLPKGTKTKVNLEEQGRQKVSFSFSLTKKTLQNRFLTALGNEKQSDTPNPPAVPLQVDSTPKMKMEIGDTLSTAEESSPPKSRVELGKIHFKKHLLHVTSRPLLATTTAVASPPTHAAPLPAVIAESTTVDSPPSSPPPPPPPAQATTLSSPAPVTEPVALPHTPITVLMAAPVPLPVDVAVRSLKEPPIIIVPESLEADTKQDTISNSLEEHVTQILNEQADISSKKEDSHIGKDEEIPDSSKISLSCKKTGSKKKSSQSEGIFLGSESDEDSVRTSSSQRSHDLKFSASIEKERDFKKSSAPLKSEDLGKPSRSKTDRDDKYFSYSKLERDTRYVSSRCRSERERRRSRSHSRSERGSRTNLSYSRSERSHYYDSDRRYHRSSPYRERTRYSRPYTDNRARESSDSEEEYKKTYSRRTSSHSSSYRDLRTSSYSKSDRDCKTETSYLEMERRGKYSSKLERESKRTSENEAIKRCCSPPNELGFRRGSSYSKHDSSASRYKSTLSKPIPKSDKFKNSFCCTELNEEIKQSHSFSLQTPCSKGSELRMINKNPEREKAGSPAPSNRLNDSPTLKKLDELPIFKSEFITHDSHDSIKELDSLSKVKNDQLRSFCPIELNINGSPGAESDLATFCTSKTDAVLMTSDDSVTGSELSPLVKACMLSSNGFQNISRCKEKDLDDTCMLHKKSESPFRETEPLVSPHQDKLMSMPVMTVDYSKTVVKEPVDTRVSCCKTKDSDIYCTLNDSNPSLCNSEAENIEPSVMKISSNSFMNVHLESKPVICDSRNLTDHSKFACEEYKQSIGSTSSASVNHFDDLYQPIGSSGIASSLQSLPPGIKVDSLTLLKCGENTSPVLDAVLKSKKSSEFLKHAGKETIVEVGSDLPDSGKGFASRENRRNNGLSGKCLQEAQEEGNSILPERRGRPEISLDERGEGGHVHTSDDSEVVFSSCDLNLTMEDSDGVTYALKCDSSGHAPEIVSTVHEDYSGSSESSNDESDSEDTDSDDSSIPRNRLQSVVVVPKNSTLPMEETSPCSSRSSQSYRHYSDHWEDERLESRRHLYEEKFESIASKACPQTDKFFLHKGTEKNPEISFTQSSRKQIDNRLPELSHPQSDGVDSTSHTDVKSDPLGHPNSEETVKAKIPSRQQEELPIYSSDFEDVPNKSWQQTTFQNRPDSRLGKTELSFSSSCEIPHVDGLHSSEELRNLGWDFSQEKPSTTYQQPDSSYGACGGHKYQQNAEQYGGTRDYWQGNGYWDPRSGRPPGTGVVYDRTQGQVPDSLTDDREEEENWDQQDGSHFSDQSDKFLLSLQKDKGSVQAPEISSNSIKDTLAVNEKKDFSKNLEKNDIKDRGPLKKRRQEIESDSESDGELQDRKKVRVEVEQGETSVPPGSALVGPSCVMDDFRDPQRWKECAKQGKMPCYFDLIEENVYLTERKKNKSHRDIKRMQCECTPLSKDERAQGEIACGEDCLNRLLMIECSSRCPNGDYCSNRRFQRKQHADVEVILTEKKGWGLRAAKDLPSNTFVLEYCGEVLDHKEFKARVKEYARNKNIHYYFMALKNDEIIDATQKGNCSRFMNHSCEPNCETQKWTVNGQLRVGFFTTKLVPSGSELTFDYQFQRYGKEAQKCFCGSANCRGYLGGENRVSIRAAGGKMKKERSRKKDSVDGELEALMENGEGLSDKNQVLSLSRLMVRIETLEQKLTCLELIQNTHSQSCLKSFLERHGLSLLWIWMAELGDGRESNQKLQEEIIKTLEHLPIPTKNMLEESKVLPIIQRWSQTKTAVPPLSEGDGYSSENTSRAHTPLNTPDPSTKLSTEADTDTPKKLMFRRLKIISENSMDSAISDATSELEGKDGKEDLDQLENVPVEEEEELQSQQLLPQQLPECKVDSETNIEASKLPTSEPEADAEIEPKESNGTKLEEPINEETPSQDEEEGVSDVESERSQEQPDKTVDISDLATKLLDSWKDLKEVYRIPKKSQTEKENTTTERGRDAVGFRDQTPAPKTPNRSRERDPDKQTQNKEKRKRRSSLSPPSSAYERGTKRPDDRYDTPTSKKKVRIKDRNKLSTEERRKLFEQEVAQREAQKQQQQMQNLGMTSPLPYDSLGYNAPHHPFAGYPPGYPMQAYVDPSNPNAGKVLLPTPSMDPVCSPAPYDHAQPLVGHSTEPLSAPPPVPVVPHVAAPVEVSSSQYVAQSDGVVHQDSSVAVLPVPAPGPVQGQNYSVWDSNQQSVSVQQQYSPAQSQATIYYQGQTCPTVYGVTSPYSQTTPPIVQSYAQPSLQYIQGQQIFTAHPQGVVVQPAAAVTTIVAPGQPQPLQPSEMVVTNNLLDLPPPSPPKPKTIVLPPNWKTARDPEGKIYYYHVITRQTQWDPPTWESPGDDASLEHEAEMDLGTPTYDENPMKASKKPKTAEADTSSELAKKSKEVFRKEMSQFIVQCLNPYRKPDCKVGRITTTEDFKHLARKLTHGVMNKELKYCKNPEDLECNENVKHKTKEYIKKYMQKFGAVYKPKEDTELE

inhibition [1]: < 50%
inhibition [2]: < 50%
IC50 [3]: 100 nM
inhibition [4]: < 50%
inhibition [5]: < 50%
inhibition [6]: Tde
Kd [7]: 44 nM
Compound: C=CC(=O)Nc1cc(NC2CCN(C(C)C)CC2)c2cc(OC)c(OCCCN3CCCC3)cc2n1
Activity (MDA-MB-231): Active
